Experimental data as given in ChEMBL document CHEMBL1140993, “Design, synthesis and preliminary evaluation of novel pyrrolidine derivatives as matrix metalloproteinase inhibitors” (Eur J Med Chem, 2008).

What was measured:
[1] = biological target: 72 kDa type IV collagenase (Homo sapiens, UniProt P08253); assay: Inhibition of MMP2 by microtiter plate fluorimetric assay
Summary of the method: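 Substrate was succinylated gelatin, in 50 mM sodium borate buffer, pH 8.5. Compound and enzyme were preincubated 30 min at 37 °C, then incubated another 60 min at 37 °C after substrate addition. Controls were a 100% group without compound and a blank with enzyme only.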

Aminopeptidase N = Aminopeptidase N (Homo sapiens, UniProt P15144); assay: Inhibition of aminopeptidase N by microtiter plate fluorimetric assay; details: in the assay text read “spectrophotometric” for “fluorimetric”
Sequence of Aminopeptidase N (P15144 whole entry): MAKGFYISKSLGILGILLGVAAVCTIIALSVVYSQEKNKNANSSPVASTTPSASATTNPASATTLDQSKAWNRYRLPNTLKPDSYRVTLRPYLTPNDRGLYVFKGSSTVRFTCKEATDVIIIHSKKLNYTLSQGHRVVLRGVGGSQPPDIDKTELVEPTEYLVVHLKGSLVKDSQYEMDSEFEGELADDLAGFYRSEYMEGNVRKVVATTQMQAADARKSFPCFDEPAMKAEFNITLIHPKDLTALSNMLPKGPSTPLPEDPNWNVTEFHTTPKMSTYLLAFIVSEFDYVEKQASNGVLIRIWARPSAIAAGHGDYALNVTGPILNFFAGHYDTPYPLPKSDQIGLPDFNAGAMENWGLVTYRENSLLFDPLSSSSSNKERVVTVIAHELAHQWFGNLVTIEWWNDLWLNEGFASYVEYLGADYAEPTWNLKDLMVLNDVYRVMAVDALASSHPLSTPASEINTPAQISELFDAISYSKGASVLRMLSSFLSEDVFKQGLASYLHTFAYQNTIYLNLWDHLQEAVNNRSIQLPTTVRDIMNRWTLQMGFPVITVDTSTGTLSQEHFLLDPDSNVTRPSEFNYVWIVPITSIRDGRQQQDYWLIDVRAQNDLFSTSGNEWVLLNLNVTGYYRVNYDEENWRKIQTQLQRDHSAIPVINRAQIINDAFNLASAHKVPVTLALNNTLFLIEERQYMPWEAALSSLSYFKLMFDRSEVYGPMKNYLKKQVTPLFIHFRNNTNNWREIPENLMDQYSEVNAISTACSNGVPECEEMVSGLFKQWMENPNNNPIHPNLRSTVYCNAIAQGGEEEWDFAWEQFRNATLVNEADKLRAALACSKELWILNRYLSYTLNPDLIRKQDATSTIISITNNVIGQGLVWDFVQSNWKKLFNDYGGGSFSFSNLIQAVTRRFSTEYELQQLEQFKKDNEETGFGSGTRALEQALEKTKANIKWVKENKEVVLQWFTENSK
Summary of the method: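 Substrate was L-leucine p-nitroanilide, in 50 mM sodium phosphate buffer, pH 7.2. Enzyme and compound were preincubated 30 min at 37 °C, then incubated 60 min at 37 °C with substrate. OD405 was read. Inhibition % = [OD(100%) − OD(compound)]/[OD(100%) − OD(blank)] × 100, where 100% has no compound and blank has enzyme only.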

Sequence of 72 kDa type IV collagenase (P08253 whole entry): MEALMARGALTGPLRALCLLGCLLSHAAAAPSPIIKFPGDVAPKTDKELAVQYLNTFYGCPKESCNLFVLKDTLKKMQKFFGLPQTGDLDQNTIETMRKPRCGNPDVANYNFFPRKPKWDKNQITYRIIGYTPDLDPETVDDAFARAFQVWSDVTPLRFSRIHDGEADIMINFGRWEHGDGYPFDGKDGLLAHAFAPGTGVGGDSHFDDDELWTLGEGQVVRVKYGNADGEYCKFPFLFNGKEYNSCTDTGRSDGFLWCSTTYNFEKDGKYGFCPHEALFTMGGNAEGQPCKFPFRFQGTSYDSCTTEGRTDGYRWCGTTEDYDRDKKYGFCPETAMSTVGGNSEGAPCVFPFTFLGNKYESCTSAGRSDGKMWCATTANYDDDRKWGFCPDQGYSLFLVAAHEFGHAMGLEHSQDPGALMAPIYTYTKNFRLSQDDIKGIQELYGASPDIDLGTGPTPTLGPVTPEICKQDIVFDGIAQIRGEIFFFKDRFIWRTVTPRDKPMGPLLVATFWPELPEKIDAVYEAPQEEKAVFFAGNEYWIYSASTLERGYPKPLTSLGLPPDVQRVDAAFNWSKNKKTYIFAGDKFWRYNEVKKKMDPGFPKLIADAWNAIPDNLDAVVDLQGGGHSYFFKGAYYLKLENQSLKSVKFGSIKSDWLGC

Row | Compound | IC50 [1] [µM] | IC50 (Aminopeptidase N) [µM]
1 | COC(=O)[C@@H]1C[C@H](NC(=O)c2ccncc2)CN1C(C)=O | 2.2 | 74.8
2 | COC(=O)[C@@H]1C[C@H](N)CN1C(C)=O | 1.5 | 24.1
3 | COC(=O)[C@@H]1C[C@H](N=[N+]=[N-])CN1C(C)=O | 2.6 | 73.7
4 | COC(=O)[C@@H]1C[C@H](NC(=O)/C=C/c2ccccc2)CN1C(=O)CCc1ccc(OC)c(OC)c1 | 1.6 | 233
5 | COC(=O)[C@@H]1C[C@@H](OS(C)(=O)=O)CN1C(=O)/C=C/c1ccc(OC)c(OC)c1 | 1.1 | 46.6
6 | COc1cc(C(=O)N[C@H]2C[C@@H](C(=O)NO)N(C(C)=O)C2)cc(OC)c1OC | 0.001 | 33.5
7 | CC(=O)N1C[C@@H](NC(=O)c2cccnc2)C[C@H]1C(=O)NO | 0.005 | 29.8
8 | COC(=O)[C@@H]1C[C@H](NC(=O)c2ccccc2)CN1C(C)=O | 2.7 | 123
9 | COC(=O)[C@@H]1C[C@H](NC(=O)c2ccc(Cl)cc2)CN1C(C)=O | 4.2 | 122
10 | COC(=O)[C@@H]1C[C@H](NC(=O)c2cnccn2)CN1C(C)=O | 2.1 | 82.6
11 | COC(=O)[C@@H]1C[C@H](NC(=O)c2ccc([N+](=O)[O-])cc2)CN1C(C)=O | 5.2 | 72.3
12 | COC(=O)[C@@H]1C[C@H](NC(=O)c2cccnc2)CN1C(C)=O | 1 | 78.4
13 | CC(=O)N1C[C@@H](NC(=O)/C=C/c2ccccc2)C[C@H]1C(=O)NO | 0.004 | 56.1
14 | COc1ccc(CCC(=O)N2C[C@@H](NC(=O)/C=C/c3ccccc3)C[C@H]2C(=O)NO)cc1OC | 0.011 | 96.6
15 | COC(=O)CNC(=O)[C@@H]1C[C@H](NC(=O)c2cc(OC)c(OC)c(OC)c2)CN1C(C)=O | 0.109 | 121
16 | COC(=O)[C@@H]1C[C@@H](O)CN1C(=O)/C=C/c1ccc(OC)c(OC)c1 | 2.9 | 81.8
17 | COC(=O)[C@@H]1C[C@@H](OS(=O)(=O)c2ccc(C)cc2)CN1C(C)=O | 0.3 | 30.4
18 | COC(=O)[C@@H]1C[C@H](NC(=O)c2cccnc2)CN1C(=O)/C=C/c1ccc(OC)c(OC)c1 | 3 | 137
19 | COC(=O)[C@@H]1C[C@H](N=[N+]=[N-])CN1C(=O)/C=C/c1ccc(OC)c(OC)c1 | 3.4 | 71.3
20 | COC(=O)[C@@H]1C[C@H](N)CN1C(=O)CCc1ccc(OC)c(OC)c1 | 2.1 | 68.4
21 | COC(=O)[C@@H]1C[C@@H](O)CN1C(C)=O | 2 | 38.6
22 | COC(=O)[C@@H]1C[C@H](N)CN1C(=O)/C=C/c1ccc(OC)c(OC)c1 |  | 70.6
23 | COC(=O)[C@@H]1C[C@H](NC(=O)/C=C/c2ccccc2)CN1C(C)=O | 0.1 | 135
24 | COC(=O)[C@@H]1C[C@H](NC(=O)c2cc(OC)c(OC)c(OC)c2)CN1C(C)=O | 0.1 | 98.4
25 | COc1ccc(CCC(=O)N2C[C@@H](NC(=O)c3cccnc3)C[C@H]2C(=O)NO)cc1OC | 0.012 | 62.2
26 | COC(=O)[C@@H]1C[C@H](NC(=O)c2cccnc2)CN1C(=O)CCc1ccc(OC)c(OC)c1 | 2.2 | 196
27 | COC(=O)[C@@H]1C[C@H](NC(=O)c2ccc(Br)cc2)CN1C(C)=O | 6.1 | 149
28 | COC(=O)[C@@H]1C[C@H](NC(=O)/C=C/c2ccc(OC)c(OC)c2)CN1C(C)=O | 0.8 | 162
29 | COc1cc(C(=O)N[C@H]2C[C@@H](C(=O)O)N(C(C)=O)C2)cc(OC)c1OC | 0.016 | 51.4
